# Legend:
# Type in all cases: functional
# Leishmania donovani [1] = assay: Antimicrobial activity against Leishmania donovani K132 promastigote; details: read-out: ED50 (the source's name)
# Leishmania donovani [2] = assay: Antimicrobial activity against Leishmania donovani K498 amastigote; details: read-out: ED50 (the source's name)
# Leishmania donovani [3] = assay: Antimicrobial activity against Leishmania donovani K59M20 amastigote; details: read-out: ED50 (the source's name)
# Leishmania donovani [4] = assay: Decrease in LdMT gene expression in Leishmania donovani K111 by RT-PCR method
# How it was run: (§1)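 LdMT transcript levels were measured by real-time RT-PCR with SYBR green and analysed by the 2−ΔΔCt method. They are expressed as an expression index, the ratio relative to reference strain LdAG83, and are the mean of three independent experiments.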
# Leishmania donovani [5] = assay: Antimicrobial activity against Leishmania donovani K111 promastigote; details: read-out: ED50 (the source's name)
# Leishmania donovani [6] = assay: Antimicrobial activity against Leishmania donovani K192 promastigote; details: read-out: ED50 (the source's name)
# Leishmania donovani [7] = assay: Decrease in LdMT gene expression in Leishmania donovani K80 by RT-PCR method
# How it was run: (§2)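 VL field isolates of L. donovani. Transcript levels of LdMT or LdRos3 were measured by real-time RT-PCR with SYBR green and analysed by the 2−ΔΔCt method. The expression index is the ratio of gene expression to that of the standard L. donovani strain LdAG83, and a decrease is relative to LdAG83. Values are means of three independent experiments.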
# Leishmania donovani [8] = assay: Decrease in LdMT gene expression in Leishmania donovani K216 by RT-PCR method; how it was run: as §2
# Leishmania donovani [9] = assay: Decrease in LdMT gene expression in Leishmania donovani K417M20 by RT-PCR method
# How it was run: (§3)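 MIL-resistant M20 parasites were generated by raising the MIL concentration stepwise up to 20 μg/ml. LdMT or LdRos3 expression was quantified by real-time RT-PCR (SYBR green, 2−ΔΔCt method) and reported as an expression index, the ratio to the standard strain LdAG83. A decrease is relative to LdAG83. Values are means of three independent experiments.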
# Leishmania donovani [10] = assay: Decrease in LdRoS3 gene expression in Leishmania donovani K417 by RT-PCR method; how it was run: as §2
# Leishmania donovani [11] = assay: Antimicrobial activity against Leishmania donovani K80 promastigote; details: read-out: ED50 (the source's name)
# Leishmania donovani [12] = assay: Decrease in LdMT gene expression in Leishmania donovani K135 by RT-PCR method; how it was run: as §1
# Leishmania donovani [13] = assay: Antimicrobial activity against Leishmania donovani K149 promastigote; details: read-out: ED50 (the source's name)
# Leishmania donovani [14] = assay: Decrease in LdRoS3 gene expression in Leishmania donovani K59M20 by RT-PCR method; how it was run: as §3
# Leishmania donovani [15] = assay: Decrease in LdMT gene expression in Leishmania donovani K429 by RT-PCR method; how it was run: as §2
# Leishmania donovani [16] = assay: Decrease in LdRoS3 gene expression in Leishmania donovani K111 by RT-PCR method; how it was run: as §2
# Leishmania donovani [17] = assay: Decrease in LdRoS3 gene expression in Leishmania donovani K131 by RT-PCR method; how it was run: as §2
# Leishmania donovani [18] = assay: Decrease in LdRoS3 gene expression in Leishmania donovani K135 by RT-PCR method; how it was run: as §2
# Leishmania donovani [19] = assay: Decrease in LdRoS3 gene expression in Leishmania donovani K498 by RT-PCR method; how it was run: as §2
# Leishmania donovani [20] = assay: Antimicrobial activity against Leishmania donovani K80 amastigote; details: read-out: ED50 (the source's name)
# Leishmania donovani [21] = assay: Antimicrobial activity against Leishmania donovani K509 promastigote; details: read-out: ED50 (the source's name)
# Leishmania donovani [22] = assay: Antimicrobial activity against Leishmania donovani K131 promastigote; details: read-out: ED50 (the source's name)
# Leishmania donovani [23] = assay: Decrease in LdMT gene expression in Leishmania donovani K516 by RT-PCR method; how it was run: as §2
# Leishmania donovani [24] = assay: Antimicrobial activity against Leishmania donovani K216 promastigote; details: read-out: ED50 (the source's name)
# Leishmania donovani [25] = assay: Antimicrobial activity against Leishmania donovani K429 promastigote; details: read-out: ED50 (the source's name)
# Leishmania donovani [26] = assay: Antimicrobial activity against Leishmania donovani K516 amastigote; details: read-out: ED50 (the source's name)
# Leishmania donovani [27] = assay: Decrease in LdRoS3 gene expression in Leishmania donovani K429 by RT-PCR method; how it was run: as §2
# Leishmania donovani [28] = assay: Antimicrobial activity against Leishmania donovani K192 amastigote; details: read-out: ED50 (the source's name)
# Leishmania donovani [29] = assay: Antimicrobial activity against Leishmania donovani K509 amastigote; details: read-out: ED50 (the source's name)
# Leishmania donovani [30] = assay: Decrease in LdMT gene expression in Leishmania donovani K149 by RT-PCR method; how it was run: as §1
# Leishmania donovani [31] = assay: Antimicrobial activity against Leishmania donovani K481 promastigote; details: read-out: ED50 (the source's name)
# Leishmania donovani [32] = assay: Decrease in LdMT gene expression in Leishmania donovani K59M20 by RT-PCR method; how it was run: as §3
# Leishmania donovani [33] = assay: Decrease in LdRoS3 gene expression in Leishmania donovani K149 by RT-PCR method; how it was run: as §2
# Leishmania donovani [34] = assay: Antimicrobial activity against Leishmania donovani K135 amastigote; details: read-out: ED50 (the source's name)
# Leishmania donovani [35] = assay: Antimicrobial activity against Leishmania donovani K132 amastigote; details: read-out: ED50 (the source's name)
# Leishmania donovani [36] = assay: Decrease in LdMT gene expression in Leishmania donovani K498 by RT-PCR method; how it was run: as §2
# Leishmania donovani [37] = assay: Antimicrobial activity against Leishmania donovani K435 amastigote; details: read-out: ED50 (the source's name)
# Leishmania donovani [38] = assay: Decrease in LdRoS3 gene expression in Leishmania donovani K251 by RT-PCR method; how it was run: as §2
# Leishmania donovani [39] = assay: Antimicrobial activity against Leishmania donovani K111 amastigote; details: read-out: ED50 (the source's name)
# Leishmania donovani [40] = assay: Decrease in LdRoS3 gene expression in Leishmania donovani K132 by RT-PCR method; how it was run: as §2
# Leishmania donovani [41] = assay: Decrease in LdRoS3 gene expression in Leishmania donovani K516 by RT-PCR method; how it was run: as §2
structure (smiles),measurement,setting,value
CCCCCCCCCCCCCCCCOP(=O)([O-])OCC[N+](C)(C)C [MILTEFOSINE],EC50,Leishmania donovani [1],0.53 µg/mL
same,EC50,Leishmania donovani [2],1.65 µg/mL
same,EC50,Leishmania donovani [3],> 15 µg/mL
same,fold change (FC),Leishmania donovani [4],3.4
same,EC50,Leishmania donovani [5],0.47 µg/mL
same,EC50,Leishmania donovani [6],1.91 µg/mL
same,fold change (FC),Leishmania donovani [7],1.24
same,fold change (FC),Leishmania donovani [8],1.4
same,fold change (FC),Leishmania donovani [9],11.3
same,fold change (FC),Leishmania donovani [10],5.02
same,EC50,Leishmania donovani [11],1.58 µg/mL
same,fold change (FC),Leishmania donovani [12],2.86
same,EC50,Leishmania donovani [13],1.56 µg/mL
same,fold change (FC),Leishmania donovani [14],100
same,fold change (FC),Leishmania donovani [15],1.26
same,fold change (FC),Leishmania donovani [16],5.26
same,fold change (FC),Leishmania donovani [17],11.1
same,fold change (FC),Leishmania donovani [18],1.67
same,fold change (FC),Leishmania donovani [19],7.63
same,EC50,Leishmania donovani [20],1.32 µg/mL
same,EC50,Leishmania donovani [21],1.94 µg/mL
same,EC50,Leishmania donovani [22],0.63 µg/mL
same,fold change (FC),Leishmania donovani [23],8
same,EC50,Leishmania donovani [24],0.76 µg/mL
same,EC50,Leishmania donovani [25],1.26 µg/mL
same,EC50,Leishmania donovani [26],2.02 µg/mL
same,fold change (FC),Leishmania donovani [27],8.85
same,EC50,Leishmania donovani [28],1.99 µg/mL
same,EC50,Leishmania donovani [29],2.16 µg/mL
same,fold change (FC),Leishmania donovani [30],1.08
same,EC50,Leishmania donovani [31],1.9 µg/mL
same,fold change (FC),Leishmania donovani [32],13.33
same,fold change (FC),Leishmania donovani [33],7.69
same,EC50,Leishmania donovani [34],0.72 µg/mL
same,EC50,Leishmania donovani [35],0.48 µg/mL
same,fold change (FC),Leishmania donovani [36],1.38
same,EC50,Leishmania donovani [37],1.08 µg/mL
same,fold change (FC),Leishmania donovani [38],52.63
same,EC50,Leishmania donovani [39],0.85 µg/mL
same,fold change (FC),Leishmania donovani [40],55.55
same,fold change (FC),Leishmania donovani [41],83.33

# From ChEMBL document CHEMBL1629601, “In vitro susceptibility of field isolates of Leishmania donovani to Miltefosine and amphotericin B: correlation with sodium antimony gluconate susceptibility and implications for treatment in areas of endemicity” (2009)
